Test results published in ChEMBL document CHEMBL3739273, “Synthesis, biological activity evaluation and molecular docking studies of novel coumarin substituted thiazolyl-3-aryl-pyrazole-4-carbaldehydes” (Bioorg Med Chem Lett, 2015).
Converted amounts (≈) assume the structure as drawn. The source made the active and inactive calls. The calls are words filed in the database; no cut-off is given here.

What was measured:
Bacillus cereus [1] = assay: Bactericidal activity against Bacillus cereus ATCC 14579 after 24 hrs; type: functional; conditions: ATCC 14579, 24 h, read-out: MBC99.9
Summary of the method: (§1)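 MBC determined by a standard MBC protocol alongside the MIC, with values in µg/mL. Gentamycin sulfate and ampicillin were the references.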

Staphylococcus aureus [2] = assay: Antibacterial activity against methicillin-resistant Staphylococcus aureus NCTC 13616 after 24 hrs by microtiter plate method; type: functional; conditions: NCTC 13616, 24 h
Staphylococcus aureus [3] = assay: Bactericidal activity against methicillin-resistant Staphylococcus aureus NCTC 13616 after 24 hrs; type: functional; conditions: NCTC 13616, 24 h, read-out: MBC99.9
Summary of the method: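 MBC determined by a standard MBC protocol run alongside the MIC determination. Gentamycin sulfate and ampicillin served as reference drugs.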

Bacillus spizizenii [4] = assay: Bactericidal activity against Bacillus subtilis ATCC 6633 after 24 hrs; type: functional; conditions: ATCC 6633, 24 h, read-out: MBC99.9; summary of the method: as §1
Bacillus spizizenii [5] = assay: Antibacterial activity against Bacillus subtilis ATCC 6633 after 24 hrs by microtiter plate method; type: functional; conditions: ATCC 6633, 24 h
Summary of the method: (§2)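 Test concentrations reported in µg/mL. Gentamycin sulfate and ampicillin were the reference drugs.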

Bacillus cereus [6] = assay: Antibacterial activity against Bacillus cereus ATCC 14579 after 24 hrs by microtiter plate method; type: functional; conditions: ATCC 14579, 24 h; summary of the method: as §2
Escherichia coli [7] = assay: Antibacterial activity against Escherichia coli ATCC 8739 after 24 hrs by microtiter plate method; type: functional; conditions: ATCC 8739, 24 h; summary of the method: as §2
Escherichia coli [8] = assay: Bactericidal activity against Escherichia coli ATCC 8739 after 24 hrs; type: functional; conditions: ATCC 8739, 24 h, read-out: MBC99.9; summary of the method: as §1
[9] = Anticancer activity against human DU145 cells assessed as cell viability after 48 hrs by MTT assay; type: functional, cell-based; conditions: DU-145, 48 h
Summary of the method: (§3)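 MTT cytotoxicity assay in human DU-145 prostate, MCF-7 breast and HeLa cervical cancer cell lines. Doxorubicin was the reference drug.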

Proteus vulgaris [10] = assay: Bactericidal activity against Proteus vulgaris ATCC 13315 after 24 hrs; type: functional; conditions: ATCC 13315, 24 h, read-out: MBC99.9; summary of the method: as §1
Proteus vulgaris [11] = assay: Antibacterial activity against Proteus vulgaris ATCC 13315 after 24 hrs by microtiter plate method; type: functional; conditions: ATCC 13315, 24 h; summary of the method: as §2
Klebsiella pneumoniae [12] = assay: Bactericidal activity against Klebsiella pneumoniae ATCC 43816 after 24 hrs; type: functional; conditions: ATCC 43816, 24 h, read-out: MBC99.9; summary of the method: as §1
Escherichia coli [13] = assay: Antibacterial activity against Escherichia coli ATCC 8739 assessed as growth inhibition at 100 ug/ml after 24 hrs by agar well diffusion method; type: functional
Summary of the method: (§4)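 Agar well diffusion. Compounds were tested at 10, 20, 100, 200 and 300 µg/mL, and the zone of inhibition was measured in mm. Gentamycin sulfate was the reference drug.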

Proteus vulgaris [14] = assay: Antibacterial activity against Proteus vulgaris ATCC 13315 assessed as growth inhibition at 100 ug/ml after 24 hrs by agar well diffusion method; type: functional; summary of the method: as §4
Bacillus spizizenii [15] = assay: Antibacterial activity against Bacillus subtilis ATCC 6633 assessed as growth inhibition at 100 ug/ml after 24 hrs by agar well diffusion method; type: functional, organism-based; summary of the method: as §4
HeLa = assay: Anticancer activity against human HeLa cells assessed as cell viability after 48 hrs by MTT assay; type: functional, cell-based; summary of the method: as §3
Staphylococcus aureus [16] = assay: Antibacterial activity against methicillin-resistant Staphylococcus aureus NCTC 13616 assessed as growth inhibition at 100 ug/ml after 24 hrs by agar well diffusion method; type: functional, organism-based
Summary of the method: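 Agar well diffusion assay with compounds applied to wells at several concentrations, including the 100 level reported here. The zone of inhibition was measured in mm. Gentamycin sulfate was the standard drug.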

Bacillus cereus [17] = assay: Antibacterial activity against Bacillus cereus ATCC 14579 assessed as growth inhibition at 100 ug/ml after 24 hrs by agar well diffusion method; type: functional; summary of the method: as §4
Klebsiella pneumoniae [18] = assay: Antibacterial activity against Klebsiella pneumoniae ATCC 43816 after 24 hrs by microtiter plate method; type: functional; conditions: ATCC 43816, 24 h; summary of the method: as §2
MCF7 = assay: Anticancer activity against human MCF7 cells assessed as cell viability after 48 hrs by MTT assay; type: functional, cell-based; conditions: MCF7, 48 h; summary of the method: as §3
Cytochrome P450 2A6 = target: T1, Cytochrome P450 2A6 (Homo sapiens, UniProt P11509); assay: Inhibition of human microsomal CYP2A6; type: ADME
T1 sequence (P11509 whole entry): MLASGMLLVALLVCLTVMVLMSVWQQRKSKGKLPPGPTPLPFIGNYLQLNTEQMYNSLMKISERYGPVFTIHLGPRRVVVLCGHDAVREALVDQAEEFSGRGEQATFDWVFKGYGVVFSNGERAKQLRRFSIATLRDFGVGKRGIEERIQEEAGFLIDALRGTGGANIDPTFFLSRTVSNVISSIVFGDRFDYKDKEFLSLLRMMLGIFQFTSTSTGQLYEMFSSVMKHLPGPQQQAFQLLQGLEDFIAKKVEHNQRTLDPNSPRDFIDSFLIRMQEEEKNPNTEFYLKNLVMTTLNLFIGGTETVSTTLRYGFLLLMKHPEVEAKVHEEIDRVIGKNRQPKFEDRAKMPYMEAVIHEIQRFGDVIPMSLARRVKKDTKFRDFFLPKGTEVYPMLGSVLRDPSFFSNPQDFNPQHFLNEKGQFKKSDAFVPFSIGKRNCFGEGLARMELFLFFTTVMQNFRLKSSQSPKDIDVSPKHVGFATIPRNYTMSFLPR

Klebsiella pneumoniae [19] = assay: Antibacterial activity against Klebsiella pneumoniae ATCC 43816 assessed as growth inhibition at 100 ug/ml after 24 hrs by agar well diffusion method; type: functional; summary of the method: as §4
[20] = n-Octanol-phosphate buffer partition coefficient, log P of the compound at pH 7.4 after 30 mins by shake flask method; type: physicochemical
Summary of the method: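 Shake-flask partition between n-octanol and 50 mM phosphate buffer, pH 7.4. P calculated and expressed as logP.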

| SMILES | MBC (Bacillus cereus [1]) [mg/L] | MIC (Staphylococcus aureus [2]) [mg/L] | MBC (Staphylococcus aureus [3]) [mg/L] | MBC (Bacillus spizizenii [4]) [mg/L] | MIC (Bacillus spizizenii [5]) [mg/L] | MIC (Bacillus cereus [6]) [mg/L] | MIC (Escherichia coli [7]) [mg/L] | MBC (Escherichia coli [8]) [mg/L] | IC50 [9] [µM] | MBC (Proteus vulgaris [10]) [mg/L] | MIC (Proteus vulgaris [11]) [mg/L] | MBC (Klebsiella pneumoniae [12]) [mg/L] | growth inhibition (GI) (Escherichia coli [13]) | growth inhibition (GI) (Proteus vulgaris [14]) | growth inhibition (GI) (Bacillus spizizenii [15]) | IC50 (HeLa) [µM] | growth inhibition (GI) (Staphylococcus aureus [16]) | MIC (Klebsiella pneumoniae [18]) [mg/L] | IC50 (MCF7) [µM] | Ki (Cytochrome P450 2A6) [µM] | further results |
| --- | --- | --- | --- | --- | --- | --- | --- | --- | --- | --- | --- | --- | --- | --- | --- | --- | --- | --- | --- | --- | --- |
| CC1(C)S[C@@H]2[C@H](NC(=O)[C@H](N)c3ccccc3)C(=O)N2[C@H]1C(=O)O [AMPICILLIN] | 8 (≈ 22.9 µM) | 4 (≈ 11.4 µM) | 6 (≈ 17.2 µM) | 10 (≈ 28.6 µM) | 5 (≈ 14.3 µM) | 4 (≈ 11.4 µM) | 10 (≈ 28.6 µM) | 18 (≈ 51.5 µM) |  |  |  |  |  |  |  |  |  |  |  |  |  |
| O=Cc1cn(-c2nc(-c3cc4cc(Cl)cc(Cl)c4oc3=O)cs2)nc1-c1ccccc1 | 175 (≈ 374 µM) | 115 (≈ 246 µM) | 175 (≈ 374 µM) | 250 (≈ 534 µM) | 123 (≈ 263 µM) | 117 (≈ 250 µM) | 120 (≈ 255 µM) | 240 (≈ 512 µM) | 41.1 | 260 (≈ 555 µM) | 132 (≈ 281 µM) | 175 (≈ 374 µM) | Active | Active | Active | 13.8 | Active | 118 (≈ 252 µM) | 76.3 | 0.00307 | growth inhibition (GI) (Bacillus cereus [17]): Active; growth inhibition (GI) (Klebsiella pneumoniae [19]): Active |
| COc1cccc2cc(-c3csc(-n4cc(C=O)c(-c5ccc(C)cc5)n4)n3)c(=O)oc12 | 275 (≈ 620 µM) | 150 (≈ 338 µM) | 300 (≈ 676 µM) | 300 (≈ 676 µM) | 150 (≈ 338 µM) | 136 (≈ 307 µM) | 133 (≈ 299 µM) | 260 (≈ 586 µM) | 31.4 | 285 (≈ 643 µM) | 142 (≈ 320 µM) | 300 (≈ 676 µM) |  |  |  | 28.2 | inactive | 150 (≈ 338 µM) | 42.6 | 0.00193 |  |
| O=Cc1cn(-c2nc(-c3cc4ccccc4oc3=O)cs2)nc1-c1ccccc1 | 290 (≈ 726 µM) | 150 (≈ 376 µM) | 300 (≈ 751 µM) | 260 (≈ 651 µM) | 132 (≈ 330 µM) | 145 (≈ 363 µM) | 135 (≈ 338 µM) | 270 (≈ 676 µM) | > 100 | 200 (≈ 501 µM) | 133 (≈ 333 µM) | 225 (≈ 563 µM) |  |  |  | > 100 | inactive | 150 (≈ 376 µM) | > 100 | 0.013 |  |
| Cc1ccc(-c2nn(-c3nc(-c4cc5ccccc5oc4=O)cs3)cc2C=O)cc1 | 270 (≈ 653 µM) | 150 (≈ 363 µM) | 300 (≈ 726 µM) | 300 (≈ 726 µM) | 150 (≈ 363 µM) | 135 (≈ 327 µM) | 132 (≈ 320 µM) | 260 (≈ 629 µM) | 50.2 | 300 (≈ 726 µM) | 150 (≈ 363 µM) | 300 (≈ 726 µM) |  |  |  | 37.4 | inactive | 150 (≈ 363 µM) | 69.5 | 0.011 |  |
| O=Cc1cn(-c2nc(-c3cc4cc(Br)cc(Br)c4oc3=O)cs2)nc1-c1ccccc1 | 240 (≈ 431 µM) | 117 (≈ 210 µM) | 175 (≈ 314 µM) | 240 (≈ 431 µM) | 118 (≈ 212 µM) | 119 (≈ 214 µM) | 116 (≈ 207 µM) | 170 (≈ 305 µM) | 28 | 240 (≈ 431 µM) | 120 (≈ 215 µM) | 240 (≈ 431 µM) | Active | Active | Active | 13.7 | Active | 119 (≈ 214 µM) | 22.2 | 0.00341 | growth inhibition (GI) (Bacillus cereus [17]): Active; growth inhibition (GI) (Klebsiella pneumoniae [19]): Active; logD at 0.5 h [20]: 3.11 |
